Experimental data: article PMC7983942 (Clinical Pharmacology and Therapeutics, 2020)
Positions count from the first letter of the chain named.

Key:
Assay type in all cases: in vitro ADME
OATP1B1*5 = target: T1, OATP1B1*5 (Homo sapiens, UniProt Q9Y6L6, V174A); experiment: Uptake into OATP1B1 variant-transfected vs wild-type HEK293 cells; details: for Uptake ratio (vs. wild‐type HEK293 cells): 2 minutes
T1 sequence (Q9Y6L6 1-691 V174A): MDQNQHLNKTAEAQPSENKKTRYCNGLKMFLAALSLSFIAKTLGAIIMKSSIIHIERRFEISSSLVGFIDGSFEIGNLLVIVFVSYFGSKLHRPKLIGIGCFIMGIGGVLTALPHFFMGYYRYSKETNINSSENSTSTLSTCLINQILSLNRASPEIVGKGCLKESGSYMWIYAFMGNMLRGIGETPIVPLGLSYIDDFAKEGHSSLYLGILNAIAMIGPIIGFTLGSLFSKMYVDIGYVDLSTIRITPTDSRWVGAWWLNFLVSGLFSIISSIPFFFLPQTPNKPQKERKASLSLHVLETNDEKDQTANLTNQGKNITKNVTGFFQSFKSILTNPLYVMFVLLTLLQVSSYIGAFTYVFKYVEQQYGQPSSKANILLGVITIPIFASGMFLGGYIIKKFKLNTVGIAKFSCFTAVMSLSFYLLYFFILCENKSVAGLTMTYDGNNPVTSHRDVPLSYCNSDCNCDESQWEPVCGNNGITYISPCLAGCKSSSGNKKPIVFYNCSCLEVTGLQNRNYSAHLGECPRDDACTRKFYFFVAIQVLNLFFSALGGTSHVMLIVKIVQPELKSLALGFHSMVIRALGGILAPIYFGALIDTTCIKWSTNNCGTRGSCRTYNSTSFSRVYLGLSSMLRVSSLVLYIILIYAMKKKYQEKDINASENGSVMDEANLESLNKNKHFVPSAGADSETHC
Outline: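 HEK293 cells stably expressing an OATP1B1 variant, alongside wild-type HEK293, were seeded at 0.5–1.2 × 10⁵ cells/well on poly-D-lysine plates. They grew 48 h at 37°C and 5% CO₂ in DMEM with 10% FBS, 1% pyruvate, nonessential amino acids and GlutaMAX. Substrate was 1 µM (0.5 µM where footnoted) for 2 min, then four ice-cold buffer washes and methanol lysis with internal standard. Uptake ratio (transfected/wild-type) is expressed as % of OATP1B1*14 in the same experiment; n=3 determinations.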

OATP1B1*1A = target: T2, OATP1B1*1A (Homo sapiens, UniProt Q9Y6L6); experiment: Uptake into transporter-transfected vs wild-type HEK293 cells
T2 sequence (Q9Y6L6 1-691): T1 sequence (Q9Y6L6 1-691 V174A) with A174V
Outline: (§1)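 HEK293 cells stably transfected with OATP1B1*1A, OATP1B3 or OATP2B1, plus wild-type cells, were seeded on poly-D-lysine plates. Culture was 48 h at 37°C in DMEM with 10% FBS, pyruvate, nonessential amino acids and GlutaMAX. Test compound was 1 µM for 2 min; rosuvastatin probe was 1 µM over 2–4 min. Cells were washed four times in ice-cold buffer and lysed in methanol with internal standard. Readouts were uptake ratio versus wild-type and glucuronide/probe ratio of ratios; mean ± SD, n=3 in one experiment.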

OATP2B1 = target: T3, OATP2B1 (Homo sapiens, UniProt O94956); experiment: as above; details: rosuvastatin 1 µM, two to four minutes
T3 sequence (O94956 1-709): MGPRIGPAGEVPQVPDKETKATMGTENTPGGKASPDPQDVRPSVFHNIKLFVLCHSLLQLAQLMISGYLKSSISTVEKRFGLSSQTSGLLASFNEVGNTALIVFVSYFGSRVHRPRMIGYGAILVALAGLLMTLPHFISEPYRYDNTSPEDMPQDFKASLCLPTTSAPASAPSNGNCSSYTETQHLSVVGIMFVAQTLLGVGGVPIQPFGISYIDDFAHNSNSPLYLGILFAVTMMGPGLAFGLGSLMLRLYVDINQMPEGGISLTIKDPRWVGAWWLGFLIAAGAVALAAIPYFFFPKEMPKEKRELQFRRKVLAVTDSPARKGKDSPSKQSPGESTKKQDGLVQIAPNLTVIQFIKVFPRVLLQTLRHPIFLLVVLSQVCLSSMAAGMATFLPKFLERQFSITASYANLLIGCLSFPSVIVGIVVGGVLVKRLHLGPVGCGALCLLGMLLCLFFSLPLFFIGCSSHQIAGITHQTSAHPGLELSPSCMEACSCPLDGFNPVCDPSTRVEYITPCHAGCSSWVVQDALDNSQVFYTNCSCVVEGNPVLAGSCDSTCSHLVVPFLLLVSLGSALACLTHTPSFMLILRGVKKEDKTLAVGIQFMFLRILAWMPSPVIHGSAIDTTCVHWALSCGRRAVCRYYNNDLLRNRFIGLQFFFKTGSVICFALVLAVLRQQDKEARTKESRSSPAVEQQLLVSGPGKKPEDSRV
Outline: as §1

[1] = experiment 1, substrate concentration 0.5 µM

Compound: CC(C)c1nc(N(C)S(C)(=O)=O)nc(-c2ccc(F)cc2)c1/C=C/[C@@H](O)C[C@@H](O)CC(=O)O [Rosuvastatin]
- Uptake ratio as percentage of OATP1B1*14 in the same experiment (OATP1B1*5; [1]): 16%
- Uptake ratio (vs. wild‐type HEK293 cells) (OATP1B1*5; [1]): 2.4 ± 0.4
- Uptake ratio as percentage of OATP1B1*14 in the same experiment (OATP1B1*5; experiment 2, substrate 1 µM): 15%
- Uptake ratio (vs. wild‐type HEK293 cells) (OATP1B1*5; experiment 2, substrate 1 µM): 5.9 ± 0.5
- Uptake ratio (vs. wild‐type HEK293 cells) (OATP1B1*1A; experiment 3, substrate 1 µM, 2 minutes): 51 ± 1.4
- Uptake ratio (vs. wild‐type HEK293 cells), probe (OATP1B1*1A; rosuvastatin 1 µM, two to four minutes): 51.3 ± 1.4
- Uptake ratio (vs. wild‐type HEK293 cells), probe (OATP2B1): 71.1 ± 9.6
